In article PMC3447631 (Chemistry & biology, 2012):
“Also recorded” adds a separate entry of the source.

Legend:
[1] = Tolerability and VetScan liver panel blood chemistry in mice; assay type: in vivo
In short: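 NONcNZO10/LtJ or ICR mice received vehicle (DMSO) or test compound IP once daily for 5 days. Normal-mouse groups were DMSO, 30 mg/kg/day and 10 mg/kg/day (n=4 each). Blood was drawn before sacrifice and run on a VetScan analyzer for ALP, ALT, GGT (IU/L), bile acids (μmol/L), total bilirubin, BUN, cholesterol (mg/dL) and albumin (g/dL).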

Hep3B-Luc cells = assay: Hep3B-Luc cytotoxicity; assay type: cell-based, human
In short: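 Hep3B cells engineered to express luciferase from a CMV promoter, tested alongside primary hepatocytes. Viability was read as bioluminescence at 24, 48 and 72 hours after treatment. Cell division was followed by BrdU uptake, with Oil Red O fat staining.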

p57Kip2 expression = assay: Kip2 mRNA in T6PNE cells; assay type: cell-based, human
In short: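 Kip2 mRNA in T6PNE cells measured by Q-PCR, normalized to 18s rRNA. Treated and DMSO vehicle cells were compared by Student's t-test.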

[2] = In vivo PK studies in mice; conditions: mouse, plasma
HNF4α = target: T1, HNF4α (Homo sapiens, UniProt P41235); assay: DARTS assay in HepG2 cells; assay type: binding; conditions: HepG2, 20μM, 24hr, subtilisin
T1 sequence (P41235 1-474): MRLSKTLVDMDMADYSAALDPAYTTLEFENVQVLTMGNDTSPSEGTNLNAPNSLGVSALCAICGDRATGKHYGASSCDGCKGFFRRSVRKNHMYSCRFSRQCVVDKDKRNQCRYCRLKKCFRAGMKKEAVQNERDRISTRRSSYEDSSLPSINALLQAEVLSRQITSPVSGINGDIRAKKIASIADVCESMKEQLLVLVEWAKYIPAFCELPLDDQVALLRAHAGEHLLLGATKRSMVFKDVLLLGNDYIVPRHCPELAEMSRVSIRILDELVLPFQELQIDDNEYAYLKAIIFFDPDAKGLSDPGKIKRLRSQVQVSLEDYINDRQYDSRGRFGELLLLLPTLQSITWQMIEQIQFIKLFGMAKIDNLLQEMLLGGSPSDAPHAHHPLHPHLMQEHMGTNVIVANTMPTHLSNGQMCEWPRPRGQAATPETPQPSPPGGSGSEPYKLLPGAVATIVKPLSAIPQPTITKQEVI
In short: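 DARTS: HepG2 cells were treated with DMSO or test compound at 20μM for 24hr. Read-out is the ligand-induced change in HNF4α sensitivity to proteolysis.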

HNF4α gene expression [3] = assay: HNF4α mRNA expression in HepG2 cells; assay type: cell-based; conditions: 48 hours
In short: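 HNF4α mRNA in treated HepG2 cells measured by Q-PCR and normalized to 18S rRNA. Differences in expression assessed by Student's t-test.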

Solubility = assay type: physicochemical; conditions: limits deliverable dose in vivo
tumor cell lines = assay: Toxicity to tumor cell lines versus cultured primary cells in vitro; assay type: cell-based
liver = assay: Hepatic steatosis in mice; assay type: in vivo; conditions: 10 and 30 mg/kg IP, dose-dependent
T6PNE cells = assay: Acylcarnitine analysis by GC/MS of T6PNE cell extracts; assay type: cell-based, human
[4] = Hepatic microsomal stability; assay type: in vitro ADME; conditions: 60-minute incubation in vitro
HNF4α gene expression [5] = assay: HNF4α mRNA expression in MIN6 cells; assay type: cell-based, murine; conditions: 5 hours
PPARγ = assay type: cell-based; conditions: PPRE-Luc, HeLa
In short: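 HeLa cells were co-transfected with a PPRE-Luc reporter, with or without a PPARγ expression vector, then treated with test compound. Read-out was luciferase activity; mean ± SE, n=3.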

L-type calcium channel = assay: Ricerca hit profiling panel: L-type calcium channel; assay type: binding; conditions: Ricerca panel of 41 receptors/enzymes
Hep3B cells = assay: Hep3B-Luc orthotopic xenograft in liver of nude mice; assay type: in vivo; conditions: 30 mg/kg IP daily or every other day
In short: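 Orthotopic model: luciferase-expressing Hep3B cells were injected into the liver parenchyma of nude mice. Once tumour was established (luciferase counts doubled on 3 consecutive bioluminescent reads), mice received test compound 30 mg/kg IP daily or every other day as tolerated, or DMSO vehicle. Tumour and normal liver were harvested after 20–57 days for Oil Red O, cleaved caspase-3 immunostaining and TUNEL.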

[6] = tested on: HNF4α-responsive OTC promoter; assay: OTC promoter-luciferase reporter co-transfected with full length human HNF4α; assay type: cell-based; conditions: 1μM, 48 hours
HNF4α DNA binding = target: T2, HNF4α DNA binding (Homo sapiens, UniProt P41235); assay: HNF4α DNA binding, HNF TransAM ELISA on HepG2 nuclear extracts; assay type: cell-based; conditions: HepG2 incubated overnight with compound
T2 sequence (P41235 1-474): T1 sequence (P41235 1-474)
In short: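 HepG2 cells were incubated overnight with test compound. Nuclear protein extracts (5μg) were added to wells bearing an oligonucleotide with an HNF4α binding site. Bound HNF4α was detected with an anti-HNF4α antibody (ELISA). Mean ± SD, n=3 biological replicates; Student's t-test.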

[7] = tested on: primary murine hepatocytes; assay: Primary murine hepatocytes in vitro; assay type: cell-based
In short: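 Primary murine hepatocytes were exposed to DMSO or test compound (5μM) for 3 days, then fixed and stained with Oil Red O.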

CYP (2C19) = CYP (2C19) (Homo sapiens, UniProt P33261); assay: Ricerca hit profiling panel: CYP 2C19; assay type: biochemical; conditions: Ricerca panel of 41 receptors/enzymes
HNF4α protein = HNF4α protein and Ki67 in mouse tissues after IP injection; assay type: in vivo; conditions: mice
[8] = tested on: panel of 60 human tumor cell lines; assay: NCI DTP panel of 60 human tumor cell lines; assay type: cell-based; conditions: NCI/NIH DTP screen
[9] = tested on: endogenous insulin promoter; assay: Endogenous insulin mRNA; assay type: cell-based, human; conditions: T6PNE cells
In short: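 Q-PCR of endogenous insulin mRNA in T6PNE cells after 48 h exposure to test compound across a concentration series. For fatty acids, cells got 1μM tamoxifen plus fatty acid or DMSO vehicle for 48 hours before RNA harvest. Insulin mRNA was normalized to GAPDH or 18S rRNA; mean ± SE, n=3.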

Sequence of CYP (2C19) (P33261 whole entry): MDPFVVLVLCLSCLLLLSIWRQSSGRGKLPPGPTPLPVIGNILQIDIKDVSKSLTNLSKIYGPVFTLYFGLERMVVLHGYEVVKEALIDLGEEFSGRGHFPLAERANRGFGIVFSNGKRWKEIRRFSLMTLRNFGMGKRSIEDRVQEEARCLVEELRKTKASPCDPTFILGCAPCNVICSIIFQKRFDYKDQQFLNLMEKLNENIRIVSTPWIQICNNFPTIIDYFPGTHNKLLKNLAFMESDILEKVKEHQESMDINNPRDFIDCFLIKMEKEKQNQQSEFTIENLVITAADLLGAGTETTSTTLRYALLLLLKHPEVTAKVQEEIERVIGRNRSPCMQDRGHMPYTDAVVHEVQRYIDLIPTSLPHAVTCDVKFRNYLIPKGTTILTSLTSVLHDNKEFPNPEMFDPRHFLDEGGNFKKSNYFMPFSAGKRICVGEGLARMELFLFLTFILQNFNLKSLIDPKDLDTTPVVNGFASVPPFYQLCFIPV

## Cc1ccc([N+](=O)[O-])cc1S(=O)(=O)n1c(C)nc2ccccc21 [BI6015, 2-Methyl-1-(2-methyl-5-nitrophenylsulfonyl)-1H-benzo[d]imidazole]
[1]; IP once per day for 5 days, 30 mg/kg
  tolerability: well tolerated
[1]; VetScan Liver Panel
  blood chemistries, including ALT: unaffected
Hep3B-Luc cells; after 48 hours of treatment
  BrdU incorporation in Hep3B-Luc cells: decreased
Hep3B-Luc cells; bioluminescence, 24, 48 and 72 hours
  toxicity to Hep3B cells: markedly toxic
p57Kip2 expression
  effect on Kip2 expression: reduced
[2]; ip, 30 mg/kg
  AUC: 26.7 ng·h/mL
[2]; other: oral gavage or intraperitoneal (IP) injection
  half-life: ~1.5 h
HNF4α
  effect on HNF4α protease sensitivity (DARTS): induced altered HNF4α protease sensitivity
HNF4α gene expression [3]
  effect on HNF4α expression in HepG2: strongly repressed
Solubility
  solubility: limited solubility
Tumor cell lines
  toxicity to tumor cell lines in vitro: toxic
liver
  hepatic steatosis in vivo: marked fat accumulation (steatosis)
T6PNE cells
  acetylcarnitine: concurrent increase
  longer chain acylcarnitines (C18, C18:1, C16, C14): decreased levels
[4]
  hepatic microsomal stability, compound remained: 22%
HNF4α gene expression [5]
  effect on HNF4α expression in MIN6: strongly repressed
PPARγ
  activity as PPARγ agonist: lacked activity as a PPARγ agonist; also recorded: not to be a PPARγ agonist
L-type calcium channel
  cross reactivity with L-type calcium channel: significant cross reactivity
Hep3B cells
  apoptosis (TUNEL, cleaved caspase-3) in the normal liver: but not in the normal liver
  apoptosis (TUNEL, cleaved caspase-3) within the tumor: high levels of apoptotic cells
  tumor luciferase counts: some treated animals exhibited decreased luciferase counts, this did not occur in all animals
Hep3B cells; 20–57 days
  Oil Red O staining in normal liver and tumor: marked induction
[6]
  OTC promoter-driven luciferase expression in CV-1 cells: inhibited
  OTC promoter-driven luciferase expression in HepG2 cells: inhibited
HNF4α DNA binding
  effect on HNF4α DNA binding: potently repressed
[7]
  toxicity in primary hepatocytes in vitro: Toxicity was not observed
[7]; 5μM, 3 days, Oil Red O
  steatosis in primary mouse hepatocytes in vitro: induced steatosis
CYP (2C19)
  cross reactivity with CYP 2C19: significant cross reactivity
HNF4α protein; IP
  HNF4α expression in the intestine or kidney: does not change
  HNF4α protein in the liver: loss of HNF4α protein
HNF4α protein; versus vehicle
  number of cells expressing Ki67 in liver, intestine or kidney: no difference
[8]
  effect on panel of 60 human tumor cell lines: Slowed growth and/or toxicity
[9]
  effect on endogenous insulin expression / insulin promoter activity: potently inhibited
  reduction of endogenous insulin gene expression: 50 fold
